Measurements from ChEMBL document CHEMBL4330063, “New naphthopyran analogues of LY290181 as potential tumor vascular-disrupting agents” (Eur J Med Chem, 2019).
Calls of active or inactive are those of the source. The calls are words filed in the database; no cut-off is given here.

Assays:
[1] = Antiproliferative activity against human A2780cis cells after 72 hrs by SRB assay; type: functional, cell-based
How it was run: (§1)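 Ovarian A2780 and cisplatin-resistant A2780cis cells were exposed for 72 h and stained with SRB. IC50 comes from dose-response curves, as means±SD of three independent experiments. Final DMSO was below 1%, with matched vehicle controls.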

[2] = test system: HT-29; experiment: Cell cycle arrest in human HT-29 cells assessed as accumulation of cells at S phase at 250 nM after 24 hrs by propidium iodide staining-based flow cytometric analysis (reference value: 12.3 +/- 0.4%); type: functional
[3] = test system: HT-29; experiment: Cell cycle arrest in human HT-29 cells assessed as accumulation of cells at G2/M phase at 250 nM after 24 hrs by propidium iodide staining-based flow cytometric analysis (reference value: 11.4 +/- 1.4%); type: functional
[4] = test system: HT-29; experiment: Cell cycle arrest in human HT-29 cells assessed as accumulation of cells at G1 phase at 100 nM after 24 hrs by propidium iodide staining-based flow cytometric analysis (reference value: 75.1 +/- 1.1%); type: functional
[5] = test system: EA.hy 926; experiment: Antiproliferative activity against human EAhy926 cells after 72 hrs by MTT assay; type: functional, cell-based; conditions: EA.hy 926, 72 h
How it was run: (§2)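 MTT read-out after 72 h of continuous exposure. Viability is expressed as percentage of viable cells relative to untreated controls. IC50 comes from dose-response curves. Values are means±SD of four independent experiments (two for some entries). DMSO was below 1%, with vehicle controls at equal DMSO. Precipitation was excluded spectrometrically and microscopically.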

[6] = test system: HT-29; experiment: Cell cycle arrest in human HT-29 cells assessed as accumulation of cells at G2/M phase after 24 hrs by propidium iodide staining-based flow cytometric analysis; type: functional
[7] = test system: A2780; experiment: Antiproliferative activity against human A2780 cells after 72 hrs by SRB assay; type: functional, cell-based; conditions: A2780, 72 h; how it was run: as §1
[8] = test system: DLD-1; experiment: Antiproliferative activity against human DLD1 cells after 72 hrs by MTT assay; type: functional, cell-based; conditions: DLD-1, 72 h; how it was run: as §2
[9] = target: Tubulin (Sus scrofa, UniProt P02554+P02550); experiment: Inhibition of porcine brain tubulin polymerization after 2 hrs
[10] = test system: 518A2; experiment: Effect on F-actin in human 518A2 cells assessed as thick stress fibers formation at 100 nM after 3 hrs by DAPI staining-based fluorescence microscopic analysis; type: cell-based
How it was run: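 518A2 melanoma cells were treated with 100 nM for 3 h. Filamentous actin was fluorescence-labelled, nuclei were counterstained with DAPI, and the cells were imaged by fluorescence microscopy. Images come from two independent experiments.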

[11] = test system: HT-29; experiment: Cell cycle arrest in human HT-29 cells assessed as accumulation of cells at S phase at 100 nM after 24 hrs by propidium iodide staining-based flow cytometric analysis (reference value: 12.3 +/- 0.4%); type: functional
[12] = test system: 518A2; experiment: Antiproliferative activity against human 518A2 cells after 72 hrs by MTT assay; type: functional, cell-based; conditions: for IC50: 518A2, 72 h; how it was run: as §2
[13] = test system: HT-29; experiment: Cell cycle arrest in human HT-29 cells assessed as accumulation of cells at G2/M phase at 350 nM after 24 hrs by propidium iodide staining-based flow cytometric analysis (reference value: 11.4 +/- 1.4%); type: functional
[14] = test system: EA.hy 926; experiment: Antiangiogenic activity against human EAhy926 cells assessed as inhibition of tube formation on matrigel at 100 nM after 24 hrs by light microscopic analysis; type: functional, cell-based
How it was run: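 Ea.Hy926 endothelial hybrid cells were seeded on matrigel with compound and examined for tubular/cord-like network formation versus untreated controls. Viability under the same conditions was checked in parallel by MTT to exclude cytotoxic effects.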

[15] = test system: EA.hy 926; experiment: Cytotoxicity against human EAhy926 cells at 100 nM after 24 hrs by MTT assay relative to control; type: cell-based; conditions: ea.hy 926, 24 h, 0.1 µM
[16] = test system: HCT-116; experiment: Antiproliferative activity against human HCT116 cells after 72 hrs by MTT assay; type: functional, cell-based; conditions: HCT-116, 72 h; how it was run: as §2
[17] = test system: 518A2; experiment: Induction of cell cycle arrest in human 518A2 cells; type: functional, cell-based
[18] = test system: 518A2; experiment: Induction of apoptosis in human 518A2 cells assessed as caspase-9 activity at 5 uM after 3.5 hrs by Caspase-Glo luminescence assay (reference value: 100 +/- 1.2%); type: functional
[19] = test system: 518A2; experiment: Induction of apoptosis in human 518A2 cells at 100 nM after 24 hrs by TUNEL assay relative to control; type: functional
[20] = target: Tubulin (Homo sapiens) (UniProt P68371+Q9H4B7+P0DPH7+P68366+Q13509+Q71U36+P04350+Q3ZCM7+P07437+P68363+Q9BQE3+Q6PEY2+Q13885+Q9BVA1+Q9BUF5); experiment: Induction of microtubule disruption in human 518A2 cells at 100 nM after 3 hrs by DAPI staining-based fluorescence microscopic analysis; type: cell-based
How it was run: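 Microtubule organization in 518A2 melanoma cells was checked by tubulin immunofluorescence staining after 3 h exposure to 100 nM, with DAPI as the nuclear counterstain. Images come from two independent experiments.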

[21] = test system: HT-29; experiment: Antiproliferative activity against human HT-29 cells after 72 hrs by MTT assay; type: functional, cell-based; conditions: HT-29, 72 h; how it was run: as §2
[22] = test system: HT-29; experiment: Cell cycle arrest in human HT-29 cells assessed as accumulation of cells at G2/M phase at 100 nM after 24 hrs by propidium iodide staining-based flow cytometric analysis (reference value: 11.4 +/- 1.4%); type: functional
[23] = test system: HT-29; experiment: Cell cycle arrest in human HT-29 cells assessed as accumulation of cells at sub G1 phase at 350 nM after 24 hrs by propidium iodide staining-based flow cytometric analysis (reference value: 1.2 +/- 0.3%); type: functional
[24] = test system: PANC-1; experiment: Antiproliferative activity against human PANC1 cells after 72 hrs by MTT assay; type: functional, cell-based; conditions: PANC-1, 72 h; how it was run: as §2
[25] = test system: HT-29; experiment: Cell cycle arrest in human HT-29 cells assessed as accumulation of cells at sub G1 phase at 100 nM after 24 hrs by propidium iodide staining-based flow cytometric analysis (reference value: 1.2 +/- 0.3%); type: functional
[26] = test system: HT-29; experiment: Cell cycle arrest in human HT-29 cells assessed as accumulation of cells at sub G1 phase at 250 nM after 24 hrs by propidium iodide staining-based flow cytometric analysis (reference value: 1.2 +/- 0.3%); type: functional
[27] = test system: HT-29; experiment: Cell cycle arrest in human HT-29 cells assessed as accumulation of cells at G1 phase at 350 nM after 24 hrs by propidium iodide staining-based flow cytometric analysis (reference value: 75.1 +/- 1.1%); type: functional
[28] = test system: HT-29; experiment: Cell cycle arrest in human HT-29 cells assessed as accumulation of cells at S phase at 350 nM after 24 hrs by propidium iodide staining-based flow cytometric analysis (reference value: 12.3 +/- 0.4%); type: functional
[29] = Antiproliferative activity against human KB-V1/Vbl cells after 72 hrs by MTT assay; type: functional, cell-based; how it was run: as §2
[30] = test system: 518A2; experiment: Induction of apoptosis in human 518A2 cells assessed as accumulation at subG1 phase; type: functional, cell-based
[31] = test system: 518A2; experiment: Antimigratory activity against human 518A2 cells at 50 nM after 48 hrs by wound healing assay; type: functional, cell-based
[32] = Antiproliferative activity against human MCF7/Topo cells after 72 hrs by MTT assay; type: functional, cell-based; how it was run: as §2
[33] = test system: HT-29; experiment: Cell cycle arrest in human HT-29 cells assessed as accumulation of cells at G1 phase at 250 nM after 24 hrs by propidium iodide staining-based flow cytometric analysis (reference value: 75.1 +/- 1.1%); type: functional

N#CC1=C(N)Oc2c(ccc3ccccc23)C1c1cc(F)cc(F)c1 (stereo not drawn)
IC50 [1]: 20.3 nM | Activity [2]: 19.2% | Activity [3]: 33.6% | Activity [4]: 40.3% | IC50 [5]: 31.5 nM | Activity [6]: Dose-dependent effect | IC50 [7]: 17 nM | IC50 [8]: 32.3 nM | I50 [9]: 9.6 µM | Activity [10]: Active | Activity [11]: 20.7% | Activity [12]: Dose-dependent effect | IC50 [12]: 26.4 nM | Activity [13]: 43.5% | Activity [14]: Active | Activity [15]: > 68% | IC50 [16]: 47 nM | Activity [17]: inactive | Activity [18]: 133% | Activity [19]: 67.5% | Activity [20]: Active | IC50 [21]: 176 nM | Activity [22]: 31.8% | Activity [23]: 13.4% | IC50 [24]: 19.5 nM | Activity [25]: 7.1% | Activity [26]: 11.3% | Activity [27]: 30.8% | Activity [28]: 12.3% | IC50 [29]: 25.8 nM | Activity [30]: Active | Activity [31]: Active | IC50 [32]: 20.1 nM | Activity [33]: 35.9%

N#CC1=C(N)Oc2c(ccc3ccccc23)C1c1cccc([N+](=O)[O-])c1 (stereo not drawn)
IC50 [1]: 26 nM | Activity [2]: 22.4% | Activity [3]: 12.9% | Activity [4]: 49.3% | IC50 [5]: 35.6 nM | Activity [6]: Dose-dependent effect | IC50 [7]: 18.7 nM | IC50 [8]: 33.7 nM | I50 [9]: 7.1 µM | Activity [10]: Active | Activity [11]: 26.2% | Activity [12]: Dose-dependent effect | IC50 [12]: 35.9 nM | Activity [13]: 23.9% | Activity [14]: Active | Activity [15]: > 68% | IC50 [16]: 44.3 nM | Activity [17]: inactive | Activity [18]: 114.7% | Activity [19]: 61.4% | Activity [20]: Active | IC50 [21]: 46.9 nM | Activity [22]: 18.4% | Activity [23]: 12.2% | IC50 [24]: 12.5 nM | Activity [25]: 6.1% | Activity [26]: 13% | Activity [27]: 39.8% | Activity [28]: 24.1% | IC50 [29]: 22.6 nM | Activity [30]: Active | Activity [31]: Active | IC50 [32]: 11.8 nM | Activity [33]: 51.7%
